In paper PMC2649974 (Proteins, 2009):

Tests used:
human PMK [1] = target: T1, human PMK (Homo sapiens, UniProt Q15126); assay type: binding; conditions: for Kd: read-out: Kd in all complexes, binary and ternary complexes, NMR, pH 6.5, 25 °C
T1 sequence (Q15126 1-192): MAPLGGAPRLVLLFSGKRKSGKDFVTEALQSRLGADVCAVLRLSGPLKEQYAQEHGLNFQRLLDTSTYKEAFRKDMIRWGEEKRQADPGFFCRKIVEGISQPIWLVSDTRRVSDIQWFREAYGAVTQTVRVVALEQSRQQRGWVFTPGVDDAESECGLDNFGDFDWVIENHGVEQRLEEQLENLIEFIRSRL
Outline: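 Uniformly 15N-labelled His6-tagged human PMK from E. coli BL21(DE3) Rosetta, Ni-purified. Held at 400-600 μM in 20 mM KH2PO4, 5 mM DTT, 10% D2O, 0.02% NaN3, pH 6.5, 25 °C. Mg-ADP (1:1 MgCl2) or M5P added in 100 μM steps to saturation, in either order. Fast-exchange 1H/15N shifts (15N scaled by 6.51) were fitted to a quadratic with total protein and ligand.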

human PMK [2] = target: T1, human PMK; conditions: previously reported Km values; cited from earlier work

Row | binding to PMK (in words) (human PMK [1]; compared to ATP or ADP, HSQC titration onto Apo-PMK) | Kd (human PMK [1]) | Compound | Km (human PMK [2])
1 | binds only weakly | – | Nc1ncnc2c1ncn2[C@@H]1O[C@H](COP(=O)(O)OP(=O)(O)NP(=O)(O)O)[C@@H](O)[C@H]1O [AMP-PNP] | –
2 | – | 6 to 60 µM | Nc1ncnc2c1ncn2[C@@H]1O[C@H](COP(=O)(O)OP(=O)(O)O)[C@@H](O)[C@H]1O [Mg-ADP, ADP] | 47 ± 5 µM
3 | – | 6 to 60 µM | C[C@@](O)(CCOP(=O)(O)O)CC(=O)O [M5P, mevalonate 5-phosphate] | 34 ± 3 µM
